Sampled rows, rich in hits. Any-hit rate of the full collection: about 4%.
S1P3 antagonist = antagonists of human S1P3 receptor. Q99500. CHO S1P3 NFAT-BLA reporter, FRET fluorescence, antagonist mode. inhibition, % at 4.98 µM. 170,000 tested, 0.27% active;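 active = inhibition above the plate cutoff, the mean inhibition of test wells on that plate plus 3 SD, cut at about 28% in these data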;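 also: cells challenged with S1P at its EC80 of 0.8 µM; blue over green emission ratio from cleaved BLA substrate after 4 h stimulation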
Target sequence (Q99500 whole entry, looked up): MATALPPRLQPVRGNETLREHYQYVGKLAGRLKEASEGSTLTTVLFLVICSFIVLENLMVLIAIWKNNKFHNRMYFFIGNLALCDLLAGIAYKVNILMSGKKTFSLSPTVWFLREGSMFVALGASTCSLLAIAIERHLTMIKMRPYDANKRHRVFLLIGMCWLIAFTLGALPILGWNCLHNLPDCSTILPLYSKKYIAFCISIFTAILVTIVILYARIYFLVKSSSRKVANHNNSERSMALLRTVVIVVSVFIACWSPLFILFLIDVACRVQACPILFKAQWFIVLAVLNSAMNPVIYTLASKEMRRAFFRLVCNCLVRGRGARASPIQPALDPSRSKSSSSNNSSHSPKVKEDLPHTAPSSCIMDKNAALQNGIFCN
CHOP inhibitor = CHOP inhibition in unfolded protein response | CHO-K1 CHOP-promoter luciferase, tunicamycin-induced, 15-18 h | inhibition, % at 10 µM | 220,000 tested, 3.8% active;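 active = compounds that reduced the stress-induced luciferase reporter signal by more than about 70% of percent inhibition, limit read from the data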
Mdm2 ligase inh = Mdm2 E3 ligase (human) inhibition | signal enhancement, % at 5 µM | 210,000 tested, 0.11% active | Q00987 | AID 1230 | cell-based MDM2 ubiquitination luciferase reporter, 2 h; 0 = plate control, 100 = twice control, blank-subtracted;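 active = signal enhancement of 30% or more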;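 also: luminescence tracks abundance of the self-degrading MDM2-luciferase fusion protein; higher signal means inhibition of MDM2 E3 ligase activity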
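Timing – 2 h compound exposure at 37 °C · Assay system – mammalian cells stably expressing self-ubiquitinating, self-degrading MDM2 E3–luciferase fusion · Amount – 2000 cells seeded into each well · Measure – % luminescence enhancement versus blank-corrected plate control mean · Measured by – SteadyLite luminescence, 15 min reagent step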
Hsp70 activator = Hsp70 transcriptional activation, primary screen; HeLa Hsp70 promoter luciferase reporter, luminescence; scaled: vehicle 0, proteasome-inhibitor control 100%; activation, % at 10 µM; 200,000 tested, 0.04% active; AID 1203;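 active = activation above the mean across all tested compounds plus 3 SD, cutoff set per campaign, cut at about 5.5% in these data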
CHOP inh conf = confirmation of CHOP induction inhibitors; shares compounds with CHOP inhibitor; CHO-CHOP promoter luciferase reporter, tunicamycin-induced, luminescence; inhibition, % at 10 µM; 2,100 tested, 45% active; AID 504437;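 active = mean of three repeat readings of reporter signal inhibition above a set limit, cut at about 70% in these data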
Large screens that a line does not name were inactive (follow-up assays come after a bar, where shown).

CCOC(=O)c1cc(-c2ccccc2)nc2c1c(C)nn2-c1ccccn1	CHOP inhibitor 103 (no result: S1P3 antagonist) | CHOP inh conf 108
CCOc1cc(/C=C\[N+](=O)[O-])ccc1OCC(=O)Nc1ccccc1C	CHOP inhibitor 108 (no result: S1P3 antagonist) | CHOP inh conf 136
CN(C)CCNC=C(C(=O)Nc1ccc(Cl)cc1Cl)C(=O)Nc1ccc(Cl)cc1Cl	CHOP inhibitor 99 (no result: S1P3 antagonist) | CHOP inh conf inactive
CCOC(=O)c1ccc(NC(=S)Nc2cccc(N)n2)cc1	none (no result: Hsp70 activator)
Clc1ccccc1CNc1ncnc2nc[nH]c12	none
O=C(Cc1csc(Nc2nc(=S)[nH]c3ccccc23)n1)N1CCN(c2cccc(C(F)(F)F)c2)CC1	CHOP inhibitor 107 | CHOP inh conf inactive
CCOc1ccccc1CNC(=O)c1nn(CC)cc1[N+](=O)[O-]	none
CCCCC(CC)Cn1c(N)c(C#N)c2nc3ccccc3nc21 (configuration not stated)	CHOP inhibitor 101 | CHOP inh conf 133
O=C1CC(Sc2nnnn2-c2ccccc2)C(=O)N1c1cccc(Cl)c1 (configuration not stated)	CHOP inhibitor 110 (no result: S1P3 antagonist) | CHOP inh conf 111
CCc1cccc(CC)c1NC(=O)COC(=O)c1ccc(F)c(S(=O)(=O)N(CC)CC)c1	none
CC(/C=C/c1ccccc1)=N/NC(=O)c1cccc(Br)c1	none
Cc1ccc2nc(N3CCN(C=O)CC3)nc(-c3ccccc3)c2c1	none (no result: S1P3 antagonist)
COc1ccc(N2C(=O)CC(Sc3nnnn3-c3ccc(F)cc3)C2=O)cc1 (configuration not stated)	CHOP inhibitor 107 | CHOP inh conf 134
O=C(O)c1cccc(COc2ccccc2Cl)c1	CHOP inhibitor 104 (no result: S1P3 antagonist, Hsp70 activator) | CHOP inh conf 132
CCOc1ccc(NC(=NCc2ccc3c(c2)OCO3)SC2CC(=O)N(c3ccc(OCC)cc3)C2=O)cc1 (configuration not stated)	CHOP inhibitor 98 (no result: S1P3 antagonist) | CHOP inh conf inactive
O=Nc1c(O)n(Cc2ccc(Cl)c(Cl)c2)c2ccccc12	CHOP inhibitor 107 (no result: S1P3 antagonist) | CHOP inh conf inactive
CNS(=O)(=O)c1ccc(NC(=O)c2cncc(Br)c2)cc1	none
CCOC(=O)c1sc2ccccc2c1OC(=O)c1ccccc1OC	none
CCCCC(CC)Cn1c2nc3ccccc3nc2c2c(=N)oc(C)nc21 (configuration not stated)	CHOP inhibitor 106 (no result: S1P3 antagonist) | CHOP inh conf 104
Cc1nn(C)cc1C(C(=O)NC1CCCCC1)N(C(=O)Cc1cccs1)c1ccc(Cl)cc1 (configuration not stated)	none
O=C(c1ccc(F)cc1)C(CN1CCOCC1)c1ccccc1 (configuration not stated)	none (no result: CHOP inhibitor)
N#CC1=C(N)C2=CCCC[C@H]2[C@H](c2ccc(Br)cc2)C1(C#N)C#N	CHOP inhibitor 99 | CHOP inh conf inactive
Cc1ccc(-c2nc3cc(C)ccc3o2)cc1	none
Cc1cc(C)c(NC(=O)CSc2nnc(-c3ccncc3)n2Cc2ccco2)c(Cl)c1	none (no result: S1P3 antagonist)
COC(=O)c1cn(Nc2ncc(C(F)(F)F)cc2Cl)c(=O)c2ccccc12	CHOP inhibitor 99 (no result: S1P3 antagonist) | CHOP inh conf inactive
Clc1ccccc1CN(Cc1ccccc1)c1ncnc2nc[nH]c12	CHOP inhibitor 107 (no result: S1P3 antagonist) | CHOP inh conf inactive
COc1cc(-n2nnnc2SCC(=O)N2CCN(c3ccc(F)cc3)CC2)c(OC)cc1Cl	CHOP inhibitor 98 | CHOP inh conf inactive
Cc1ccc(CC(=O)NCc2cccnc2)cc1	none
CCOC(=O)CC(NC(=O)Cn1nnc(-c2ccccc2Cl)n1)c1ccc(OC)cc1 (configuration not stated)	none
O=c1[nH]cnc2scc(-c3ccc(-c4ccccc4)cc3)c12	CHOP inhibitor 96 (no result: S1P3 antagonist) | CHOP inh conf inactive
OC1(c2ccccc2)CN(c2ccccc2)C2=[N+]1CCS2 (configuration not stated)	none
CCn1cc(CN(C)C(=O)/C=C/c2ccc([N+](=O)[O-])cc2)c(C)n1	CHOP inhibitor 96 | CHOP inh conf inactive
CN(C)c1ccc(C(=O)OCC(=O)NCC2CCCO2)cc1 (configuration not stated)	none (no result: S1P3 antagonist)
O=C(CSc1nc(-c2ccccc2)c(-c2ccccc2)o1)N1CCOCC1	none
CCN1CCN(c2cc(C)c3cc(NC(=S)N4CCN(c5ccc(F)cc5)CC4)ccc3n2)CC1	CHOP inhibitor 106 | CHOP inh conf inactive
Cc1nnc(SCc2nnc(-c3ccccc3Br)o2)s1	none
Cc1cc(N2CCN(C)CC2)ccc1NC(=O)c1cccc(S(=O)(=O)N2CCc3ccccc3C2)c1	CHOP inhibitor 104 | CHOP inh conf inactive
Cc1ccc(-c2nc3cc(N)ccc3o2)cc1	CHOP inhibitor 102 | CHOP inh conf inactive
Cc1nc(C)c(C(=O)NNC(=O)c2ccc(Br)cc2)s1	none
COc1cc(-c2nc(-c3ccccc3)c(-c3cccs3)[nH]2)cc(OC)c1OC	none (no result: S1P3 antagonist)
O=C(N/N=C/C=C/c1ccccc1)NC1CCCCC1	CHOP inhibitor 101 | CHOP inh conf inactive
O=c1cc(CN2CCN(c3ccccc3)CC2)c2cc(O)c(-c3ccccc3)cc2o1	none
Cc1ccc(-c2nc3ccccc3[nH]2)cc1NC(=O)c1ccc2c(c1)OCO2	none (no result: S1P3 antagonist)
FC(F)(F)c1cccc(NC(=S)N2CCN(c3cccc(C(F)(F)F)c3)CC2)c1	CHOP inhibitor 107 (no result: S1P3 antagonist) | CHOP inh conf 116
CC1CCc2nc(NC(=O)CSc3nc4ccccc4o3)sc2C1 (configuration not stated)	CHOP inhibitor 97 | CHOP inh conf inactive
COc1ccccc1C(=O)NNC(=O)CCCN1C(=O)/C(=C/c2cccs2)SC1=S	none
Cc1ccc(-c2nc3ccccc3c(C(=O)NCc3cccs3)c2C)cc1	none (no result: S1P3 antagonist)
O=C(CSc1nnc(SCc2cccc3ccccc23)s1)N/N=C/c1c[nH]c2ccccc12	CHOP inhibitor 105 | CHOP inh conf inactive
COC(=O)Cn1c(=NC(=O)c2nc3ccccc3s2)sc2cc(S(N)(=O)=O)ccc21	CHOP inhibitor 104 | CHOP inh conf inactive
CCOC(=O)Cc1csc(NC(=O)NC2(C(F)(F)F)Oc3ccc(Cl)cc3O2)n1 (configuration not stated)	CHOP inhibitor 105 (no result: S1P3 antagonist) | CHOP inh conf 111
COc1ccc(CCN2C(=O)CS/C2=N\NC(=O)c2cccs2)cc1OC	none
C=C(C)CSc1nnc([C@@H]2CCCN2C(=O)OC(C)(C)C)o1	none
COc1ccc(NC(=O)Cc2ccccc2)cc1	none (no result: S1P3 antagonist, Mdm2 ligase inh)
COc1ccc(N2C(=O)CC(Sc3nnc(-c4ccccc4)o3)C2=O)cc1 (configuration not stated)	CHOP inhibitor 109 | CHOP inh conf inactive
Cc1nc2c(=O)[nH]c(=S)n(C)c2nc1C	none
COc1ccc(OC)c(NC(=O)c2cc(-c3cc(Cl)ccc3O)n[nH]2)c1	CHOP inhibitor 103 | CHOP inh conf inactive
COC(=O)c1cn[nH]c1NC(=S)Nc1ccc(Cl)c(Cl)c1	CHOP inhibitor 97 (no result: S1P3 antagonist) | CHOP inh conf inactive
CCCOc1ccc(N2C(=O)CC(SC(=NC)Nc3ccc(F)cc3)C2=O)cc1 (configuration not stated)	CHOP inhibitor 100 (no result: S1P3 antagonist) | CHOP inh conf 100
CCOc1ccc(-n2c3nc4ccccc4nc3c3c(=O)n(Cc4ccco4)cnc32)cc1	none (no result: S1P3 antagonist, CHOP inhibitor, Mdm2 ligase inh)
CCOC(=O)Cc1csc(NC(=O)NC2(C(F)(F)F)Oc3cc(Cl)c(Cl)cc3O2)n1	CHOP inhibitor 102 (no result: S1P3 antagonist) | CHOP inh conf 110
